The source made the active and inactive calls.
Legend:
Assay type in all cases: functional, organism-based
Bacillus anthracis = test: Antibacterial activity against Bacillus anthracis at 1mM by almar blue dye reduction assay
Bacillus cereus = test: Antibacterial activity against Bacillus cereus at 1 mM by almar blue dye reduction assay
Method in brief: (§1)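 Single-point primary screen at 1 mM using Alamar Blue dye reduction as the growth read-out.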

Bacillus subtilis = test: Antibacterial activity against Bacillus subtilis at 1 mM by almar blue dye reduction assay; method in brief: as §1
Staphylococcus aureus = test: Antibacterial activity against Staphylococcus aureus at 1 mM by almar blue dye reduction assay; method in brief: as §1
Escherichia coli = test: Antibacterial activity against Escherichia coli at 1 mM by almar blue dye reduction assay; method in brief: as §1
Pseudomonas aeruginosa = test: Antibacterial activity against Pseudomonas aeruginosa at 1 mM by almar blue dye reduction assay; method in brief: as §1
Candida albicans = test: Antifungal activity against Candida albicans at 1 mM by almar blue dye reduction assay; method in brief: as §1
Cryptococcus neoformans = test: Antifungal activity against Cryptococcus neoformans at 1 mM by almar blue dye reduction assay; method in brief: as §1
Saccharomyces cerevisiae = test: Antifungal activity against Saccharomyces cerevisiae at 1 mM by almar blue dye reduction assay; method in brief: as §1

Measured: Activity

Cc1cccc(NC(=O)OCC#Cc2cn([C@H](C)CC3CCC([C@@H](C)C(=O)N(C)Cc4ccccc4)O3)nn2)c1 (single isomer, unassigned)
inactive: all assays above

C[C@H](CC1CCC([C@@H](C)C(=O)N(C)Cc2ccccc2)O1)n1cc(C#CCNC(=O)OCc2ccccc2)nn1 (single isomer, unassigned)
inactive: all assays above

C[C@H](C[C@H]1CC[C@H]([C@@H](C)C(=O)N2CCCC2)O1)n1cc(C#CCN(C)C)nn1
inactive: all assays above

CCN(CC)C(=O)[C@H](C)[C@H]1CC[C@@H](C[C@@H](C)n2cc(C#Cc3ccccn3)nn2)O1
inactive: all assays above

CCOC(=O)C#Cc1cn([C@H](C)CC2CCC([C@@H](C)C(=O)N3CCCC3)O2)nn1 (single isomer, unassigned)
inactive: all assays above

CCN(CC)C(=O)[C@H](C)[C@H]1CC[C@@H](C[C@@H](C)n2cc(C#CCN(C)CCc3ccccc3)nn2)O1
inactive: all assays above

C[C@H](C[C@@H]1CC[C@H]([C@@H](C)C(=O)N(C)Cc2ccccc2)O1)n1cc(C#CCN2CCOCC2)nn1
inactive: all assays above

C[C@H](C[C@@H]1CC[C@H]([C@@H](C)C(=O)N2CCN(CC3CCCO3)CC2)O1)n1cc(C#CCN2CCC(c3ccccc3)CC2)nn1 (stereo partly drawn)
inactive: all assays above

CCN(CC)C(=O)[C@H](C)[C@H]1CC[C@@H](C[C@@H](C)n2cc(C#CCOc3cccc(-c4ccccc4)c3)nn2)O1
inactive: all assays above

Cc1cccc(NC(=O)OCC#Cc2cn([C@H](C)CC3CCC([C@@H](C)C(=O)N4CCCC4)O3)nn2)c1 (single isomer, unassigned)
inactive: all assays above

C[C@H](C[C@@H]1CC[C@H]([C@@H](C)C(=O)N2CCN(CC3CCCO3)CC2)O1)n1cc(C#CCN2CCOCC2)nn1 (stereo partly drawn)
inactive: all assays above

C[C@H](C[C@@H]1CC[C@H]([C@@H](C)C(=O)N2CCN(CC3CCCO3)CC2)O1)n1cc(C#CCOc2ccc(Br)cc2)nn1 (stereo partly drawn)
inactive: all assays above

C[C@H](CC1CCC([C@@H](C)C(=O)N2CCN(CC3CCCO3)CC2)O1)n1cc(C#CCCCC#N)nn1 (single isomer, unassigned)
inactive: all assays above

C[C@H](C[C@@H]1CC[C@H]([C@@H](C)C(=O)N2CCN(CC3CCCO3)CC2)O1)n1cc(C#CCN2CCN(c3ccccc3)CC2)nn1 (stereo partly drawn)
inactive: all assays above

COc1ccc(OCC#Cc2cn([C@H](C)C[C@@H]3CC[C@H]([C@@H](C)C(=O)N4CCN(CC5CCCO5)CC4)O3)nn2)cc1 (stereo partly drawn)
inactive: all assays above

CCN(CC)C(=O)[C@H](C)[C@H]1CC[C@@H](C[C@@H](C)n2cc(C#CCOc3ccc(OC)cc3)nn2)O1
inactive: all assays above

COCCNCC#Cc1cn([C@H](C)C[C@@H]2CC[C@H]([C@@H](C)C(=O)NC(C)C)O2)nn1
inactive: all assays above

Reference: ChEMBL document CHEMBL1155099, “Natural products in parallel synthesis: triazole libraries of nonactic acid” (2008)
